Published values collected from several papers.
Protocols differ between the studies behind these lines.

Compound	tested on	assay	test system	conditions	measurement	result
COC(=O)/C=C/c1nn(CC2CCCC2)c2ncnc(N)c12	FLO-1	cell growth or viability, resazurin	–	5 days	EC50	> 30000 nM
O=C(/C=C/c1cn(Cc2cn(-c3ccnc4cc(Cl)ccc34)nn2)c2ccccc12)c1ccc(F)cc1	Plasmodium falciparum	parasite growth, SYBR Green	3D7	5 µM, blood stage	inhibition	15.8%
C=CC(=O)NC1CCN(c2ncc3ncnc(Nc4ccc(Oc5ccc6c(c5)ncn6C)c(C)c4)c3n2)CC1	SW900	cell growth or viability	–	–	EC50	46.3 nM
O=C1C=C2NCCc3c[nH]c(c32)C1=O	Plasmodium falciparum	parasite growth, SYBR Green	DD2	blood stage	IC50	23700 nM
O=C(NO)c1ccc(CNc2nc3cccc(-c4ccc5c(c4)OCO5)n3n2)cc1	NCI-H460	cell growth or viability, SRB	–	–	GI50	680 nM
CNc1ncc2c(/C=C/C(=O)N3CCC(O)CC3)nn(CC3CCCC3)c2n1	FLO-1	cell growth or viability, resazurin	–	5 days	EC50	> 30000 nM
O=C(/C=C/c1cn(Cc2cn(-c3ccnc4cc(Cl)ccc34)nn2)c2ccccc12)c1ccc(Cl)cc1Cl	Plasmodium falciparum	parasite growth, SYBR Green	3D7	5 µM, blood stage	inhibition	4.87%
Cn1cc2c3c1C(=O)C(NCCc1ccc(O)cc1)=CC3=[N+](C)CC2	Plasmodium falciparum	parasite growth, SYBR Green	W2	blood stage	IC50	394 nM
CNc1ncc2c(/C=C/C(=O)N3CCC(OC)CC3)nn(CC3CCCCC3)c2n1	FLO-1	cell growth or viability, resazurin	–	5 days	EC50	7150 nM
COCC(=O)N1CCCC(C(=O)NCc2nc(-c3ccccc3)cs2)C1 (racemic)	Plasmodium falciparum	parasite growth, SYBR Green	–	72 h	EC50	150 nM
O=C(/C=C/c1cn(Cc2cn(-c3ccnc4cc(Cl)ccc34)nn2)c2ccccc12)c1cc(OCc2ccccc2)cc(OCc2ccccc2)c1	Plasmodium falciparum	parasite growth, SYBR Green	3D7	10 µM, blood stage	inhibition	49%
CC1CCN(C(=O)/C=C/c2nn(CC3CCCC3)c3ncnc(N)c23)CC1	FLO-1	cell growth or viability, resazurin	–	5 days	EC50	> 30000 nM
COc1ccc(C(=O)/C=C/c2cn(Cc3cn(-c4ccnc5cc(Cl)ccc45)nn3)c3ccccc23)cc1OC	Plasmodium falciparum	parasite growth, SYBR Green	3D7	5 µM, blood stage	inhibition	-4%
CNc1ncc2c(/C=C/C(=O)N3CCC(OC)CC3)nn(Cc3ccc(OC)cc3)c2n1	FLO-1	cell growth or viability, resazurin	–	5 days	EC50	1130 nM
O=C1C(NCCc2ccc(O)cc2)=CC2=NCCc3c[nH]c1c32	Plasmodium falciparum	parasite growth, SYBR Green	DD2	blood stage	IC50	291 nM
